# Source: PubChem
# The list is not random: actives were taken first. Their share in the collection is about 2.9%.
# MT1-MMP txn act = MT1-MMP promoter transcription activation; HT1080 MT1-MMP promoter luciferase reporter, luminescence, overnight; hits give high values; activation factor at 10 µM; hit rate 0.16% among 86,000;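 active = activation factor of at least 2 for MT1-MMP transcription at 10 µM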
# SF-1 act = activates the human nuclear receptor SF-1; Q13285; CHO-K1 Gal4-SF-1 LBD luciferase reporter; % increase over DMSO SF-1-specific signal; activation, % at 10 µM; hit rate 1.9% among 65,000;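 active = activation above the mean activation of all tested compounds plus 3 SD, cut at about 50% in these data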
#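 Material: Transient Gal4-SF-1 LBD reporter, CHO-K1 | Input: 4,000 cells/well | Dosing: One dose, 10 µM compound, 1% DMSO | Incubation: 20 h compound treatment, 37 °C | Detection: SteadyLite luciferase luminescence | Evaluation: Percent activation relative to DMSO median and mock-transfected background | Benchmarks: DMSO-treated SF-1-transfected cells as negative, DMSO-treated mock-transfected cells lacking SF-1 as background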
# HEK293 NFkB inh = lowers PMA/ionomycin-induced NF-kB signal in HEK293 cells. HEK-293 NF-kB luciferase reporter, luminescence. inhibition, % at 3 µM. hit rate 0.21% among 62,000. AID 465;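 active = inhibition above the mean of all tested compounds plus 3 SD, cut at about 40% in these data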
#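 System: NF-kB luciferase reporter HEK-293 cells | Replication: Single test | Control set: DMSO vs reference inhibitor | Evaluation: % inhibition | Schedule: 1 h pretreatment, 16 h stimulation, 37 °C | Probe or stimulus: PMA with ionomycin | Compound dosing: One dose, 3 µM | Detection: Luciferase luminescence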
# RORA act = RORA (human) activation | P35398 | CHO-K1 Gal4-RORA LBD luciferase reporter, luminescence; percent increase over mock-subtracted basal signal | activation, % at 10 µM | hit rate 1.5% among 65,000;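 active = activation above the mean of all tested compounds plus 3 SD, cut at about 49% in these data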
# Jurkat tox 60K = cytotoxic compounds reducing Jurkat cell viability; hit rate 1.2% among 56,000; AID 463; Jurkat E6.1 viability, ATP luminescence, 48 h; inhibition, % at 4 µM;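 active = inhibition above the mean inhibition of all tested compounds plus 3 SD, cut at about 28% in these data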
# A number is an active result; n = inactive; x = no result given.
SMILES,MT1-MMP txn act,SF-1 act,HEK293 NFkB inh,RORA act,Jurkat tox 60K
C=C(CC1(CNP(=O)(c2ccccc2)c2ccccc2)CC1)c1ccccc1,2,x,x,x,x
O=P(c1ccccc1)(c1ccccc1)N1CC2(CC2)CC(O)(c2ccccc2)C1 (stereo not given),n,x,x,x,x
CC1(C)CN=C(Nc2nc3ccccc3s2)S1,n,70,n,54,n
COC(=O)[C@@]1(Cc2ccccc2)[C@H]2c3cc(C(=O)N(C)C)n(C)c3C[C@H]2CN1C(=O)c1ccccc1,n,x,x,x,x
COc1cccc(OC)c1C1=NCC(=O)Nc2c1oc1ccc(Br)cc21,n,n,n,n,99
CCn1nc(-c2cccs2)nc2c(=O)n(C)c(=O)nc1-2,x,n,97,n,36
Cc1ccc2nc(N3CCC(C(=O)N4CCC5(CC4)OCCO5)CC3)sc2c1,n,74,n,n,n
COC(=O)[C@@H]1C[C@@]2(O)[C@H](O)[C@H](O)[C@H](O)C[C@H]2N1Cc1cccnc1,n,x,x,x,x
O=C1CN=C(c2cccs2)c2c(sc3c2CCCC3)N1,n,n,n,n,86
COC(=O)[C@@H]1C[C@H]2CC[C@H](O)C[C@H]2N1CC1CC1,n,x,x,x,x
O=C(C1CCN(c2nc3ccc(Br)cc3s2)CC1)N1CCC2(CC1)OCCO2,n,n,n,n,n
CNC(=O)[C@@H]1C[C@H]1[C@@H](NP(=O)(c1ccccc1)c1ccccc1)c1ccccc1,n,x,x,x,x
N=c1sc2c(n1Cc1ccccc1)CCCC2,n,n,n,n,n
CCCc1cc2c(n1Cc1ccco1)C(C)C1CN(C(=O)c3ccccc3)C(C)(C(=O)OC)C21 (stereo not given),n,x,x,x,x
CCN(CC)CCCC(C)N=C(c1ccccc1)c1c(O)n(C)c(=O)n(C)c1=O (stereo not given),n,n,x,n,x
CSC(=Nc1ccccc1)c1c(O)n(C)c(=O)n(C)c1=O,n,n,n,n,34
N=c1c2c(n(Cc3ccc(Cl)cc3Cl)c3c1CCC3)CCCC2,n,n,n,n,37
CCCNS(=O)(=O)c1ccc(OCC(=O)N2CCN(Cc3ccc4c(c3)OCO4)CC2)cc1,n,n,n,n,31
O=C(c1cc2c(s1)-c1ccccc1OC2)N1CCC2(CC1)OCCO2,n,61,n,54,38
CCCNS(=O)(=O)c1ccc(OCC(=O)N2CCN(C)CC2)cc1,n,x,x,x,x
